In ChEMBL document CHEMBL1156242, “Synthesis of a novel series of diphenolic chromone derivatives as inhibitors of NO production in LPS-activated RAW264.7 macrophages” (Bioorg Med Chem, 2010):
pIC50: −log10 of the molar value.

Key:
RAW264.7 [1] = test: Cytotoxicity against LPS-stimulated mouse RAW264.7 cells after 24 hrs by MTT assay; format: cell-based; details: RAW264.7, 24 h
In short: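 RAW264.7 in 96-well plates left untreated or exposed to compounds at various concentrations for 24 h. MTT (5 mg/mL) added 4 h before end. Lysis buffer (10% SDS, 50% DMF, pH 7.2) applied 6 h, absorbance read at 570 nm.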

RAW264.7 [2] = test: Antiinflammatory activity in LPS-stimulated mouse RAW264.7 cells assessed as inhibition of nitric oxide production after 24 hrs by Griess reagent; format: functional, cell-based; details: RAW264.7, 24 h

Work on `O=C(Oc1coc2cc(O)cc(O)c2c1=O)c1ccccc1` yielded a pIC50 (RAW264.7 [1]) of less than 4.00 and a pIC50 (RAW264.7 [2]) of 4.06.
`CC(=O)Oc1coc2cc(O)cc(O)c2c1=O` was tested, and the pIC50 (RAW264.7 [1]) was less than 4.00 and the pIC50 (RAW264.7 [2]) was 4.22.
Compound `COc1ccc(C(=O)Oc2coc3cc(O)cc(O)c3c2=O)cc1` has a pIC50 (RAW264.7 [1]) of less than 4.00 and a pIC50 (RAW264.7 [2]) of 4.33.
Compound `O=c1cc(-c2ccc(O)cc2)oc2cc(O)cc(O)c12` [APIGENIN] has a pIC50 (RAW264.7 [2]) of 5.11.
Work on `Cc1ccc(S(=O)(=O)Oc2coc3cc(O)cc(O)c3c2=O)cc1` yielded a pIC50 (RAW264.7 [1]) of less than 4.00 and a pIC50 (RAW264.7 [2]) of 4.72.
Compound `CCCCC(=O)Oc1coc2cc(O)cc(O)c2c1=O` has a pIC50 (RAW264.7 [1]) of less than 4.00 and a pIC50 (RAW264.7 [2]) of 4.22.
In the case of `O=c1c(O)coc2cc(O)cc(O)c12`, the pIC50 (RAW264.7 [1]) was less than 4.00 and the pIC50 (RAW264.7 [2]) was less than 4.00.
In the case of `CS(=O)(=O)Oc1coc2cc(O)cc(O)c2c1=O`, the pIC50 (RAW264.7 [1]) was less than 4.00 and the pIC50 (RAW264.7 [2]) was 4.27.
Work on `O=c1cc(-c2ccc(O)c(O)c2)oc2cc(O)cc(O)c12` [LUTEOLIN] yielded a pIC50 (RAW264.7 [2]) of 4.98.
`CCCCCCCCC(=O)Oc1coc2cc(O)cc(O)c2c1=O` was tested, and the pIC50 (RAW264.7 [1]) was less than 4.00 and the pIC50 (RAW264.7 [2]) was 4.21.
`O=c1c(CO)coc2cc(O)cc(O)c12` gave a pIC50 (RAW264.7 [1]) of less than 4.00 and a pIC50 (RAW264.7 [2]) of less than 4.00.
`O=c1c(-c2ccc(O)cc2)coc2cc(O)cc(O)c12` [GENISTEIN] gave a pIC50 (RAW264.7 [2]) of 4.59.
In the case of `CCn1cc(-c2ccc(O)cc2)c(=O)c2c(O)cc(O)cc21` [AZAISOFLAVONE], the pIC50 (RAW264.7 [2]) was 5.11.
`Cc1ccccc1C(=O)Oc1coc2cc(O)cc(O)c2c1=O` showed a pIC50 (RAW264.7 [1]) of less than 4.00 and a pIC50 (RAW264.7 [2]) of 4.77.
